Results taken from ChEMBL document CHEMBL3286111, “Tryptophan hydroxylase 1 (Tph-1)-targeted bone anabolic agents for osteoporosis” (J Med Chem, 2014).
Calls of active or inactive are those of the source. The rule behind the calls is not given here.

How the values were obtained:
Rattus norvegicus [1] = test: Antiosteoporotic activity in ovariectomized rat assessed as increase in trabecular bone volume fraction at 10 to 20 mg/kg/day, po for 30 days by microcomputed tomographic analysis relative to control; format: functional, Trabecula
How it was run: (§1)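 Female rats, 12 weeks old, underwent bilateral ovariectomy; sham, OVX-vehicle and ip PTH 20 μg/kg/day groups were included; n = 8. Oral dosing at 1, 10 and 20 mg/kg/day in 5% ethanol/95% water began 3 days post-surgery, once daily for 30 days. Lumbar vertebrae were scanned by μCT for BV/TV, Tb.Th, Tb.N, Tb.Sp and BMD.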

Rattus norvegicus [2] = test: Effect on liver pathology in ovariectomized rat at 10 to 20 mg/kg/day, po for 30 days by hematoxylin-eosin staining-based light microscopic analysis; format: ADME, organism-based; parameters: route oral; settings: in vivo, 720 h
How it was run: (§2)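 OVX rats dosed orally with 9a (1, 10, 20 mg/kg/day) for 30 days from 3 days post-surgery. Uteri and livers were collected at the end, then sectioned, stained and examined by light microscopy for endometrial luminal epithelium, glands and liver morphology/pathology.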

Rattus norvegicus [3] = test: Antiosteoporotic activity in ovariectomized rat assessed as decrease in trabecular separation at 10 to 20 mg/kg/day, po for 30 days by microcomputed tomographic analysis relative to control; format: functional, Trabecula; parameters: scale not given: the % may be the effect or the level left; how it was run: as §1
[4] = Cytotoxicity against rat PC12 cells by MTT assay; format: cell-based; settings: pc-12
How it was run: (§3)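 RBL2H3 cells (α-MEM) or PC12 cells (D-MEM), both with 10% FBS, treated at a single dose in 0.1% DMSO; 0.1% DMSO control; 37 °C, 5% CO2. MTT (5 mg/mL) added 4 h before the end, then SDS/DMF lysis buffer (pH 7.2) for 6 h; absorbance read at 570 nm. Cytotoxicity % calculated from background-corrected OD versus control.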

Rattus norvegicus [5] = test: Antiosteoporotic activity in ovariectomized rat assessed as decrease in trabecular separation at 1 mg/kg/day, po for 30 days by microcomputed tomographic analysis; format: functional, organism-based; settings: Trabecula
How it was run: (§4)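 Ovariectomized 12-week-old female rats dosed orally once daily with 9a (1, 10, 20 mg/kg/day, 5% ethanol vehicle) for 30 days, beginning 3 days after surgery, n = 8 per group. Lumbar vertebrae were collected after CO2 euthanasia and scanned by micro-CT for BV/TV, Tb.Th, Tb.N, Tb.Sp and BMD.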

Rattus norvegicus [6] = test: Effect on liver morphology in ovariectomized rat at 10 to 20 mg/kg/day, po for 30 days by hematoxylin-eosin staining-based light microscopic analysis; format: ADME, organism-based; parameters: route oral; settings: in vivo, 720 h; how it was run: as §2
Rattus norvegicus [7] = test: Antiosteoporotic activity in ovariectomized rat assessed as increase in trabecular thickness at 1 mg/kg/day, po for 30 days by microcomputed tomographic analysis; format: functional, organism-based; settings: Trabecula; how it was run: as §4
Rattus norvegicus [8] = test: Antiosteoporotic activity in ovariectomized rat assessed as increase in trabecular bone volume fraction at 1 mg/kg/day, po for 30 days by microcomputed tomographic analysis; format: functional, organism-based; settings: Trabecula; how it was run: as §4
Rattus norvegicus [9] = test: Effect on endometrial luminal epithelium with undeveloped endometrial gland in ovariectomized rat at 10 to 20 mg/kg/day, po for 30 days by hematoxylin-eosin staining-based light microscopic analysis; format: ADME, organism-based; parameters: route oral; settings: in vivo, 720 h; how it was run: as §2
Brain = test: Drug uptake in ovariectomized rat brain at 10 to 20 mg/kg, po qd for 7 days by LC-MS analysis; format: ADME, organism-based; parameters: dose 10-20 mg/kg, route oral; settings: in vivo, 168 h
How it was run: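 OVX rats given oral 9a at 10 or 20 mg/kg once daily for 7 days, starting 3 days after surgery, n = 5. Brain homogenate (about 2.0 g) extracted with 5% HClO4 and ethyl acetate, centrifuged; the organic layer was dried and analysed by LC-MS/MS (limit of detection 12.4 pg).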

Rattus norvegicus [10] = test: Antiosteoporotic activity in ovariectomized rat assessed as decrease in serum CTX-1 level at 10 to 20 mg/kg/day, po for 30 days by ELISA; format: functional, organism-based
How it was run: (§5)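 OVX female rats (12 weeks old), oral 9a at 1, 10 or 20 mg/kg per day in 5% ethanol vehicle, starting 3 days post-surgery, for 30 days, n = 8. Serum was taken at the end, centrifuged and stored at −20 °C. P1NP or CTX-1 was measured by ELISA kit and reported as means ± SD.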

Rattus norvegicus [11] = test: Antiosteoporotic activity in ovariectomized rat assessed as increase in trabecular number at 1 mg/kg/day, po for 30 days by microcomputed tomographic analysis; format: functional, organism-based; settings: Trabecula; how it was run: as §4
Rattus norvegicus [12] = test: Antiosteoporotic activity in ovariectomized po dosed rat assessed as increase in serum P1NP level administered for 30 days by ELISA; format: functional, organism-based; how it was run: as §5
Rattus norvegicus [13] = test: Antiosteoporotic activity in ovariectomized rat assessed as decrease in gut serotonin level at 10 mg/kg, po qd for 7 days by HPLC analysis relative to control; format: functional; parameters: scale not given: the % may be the effect or the level left
How it was run: (§6)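 Female rats, 12 weeks old (220 g), underwent bilateral ovariectomy under ip pentobarbital; sham controls included; n = 5 per group. Oral dosing in vehicle of 5% ethanol/95% water began 3 days post-surgery, once daily for 7 days. Small intestine (jejunum, ileum) was homogenised in 5% HClO4 and mobile phase. Serotonin was read by C18 HPLC with fluorescence detection (ex 290/em 330 nm).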

[14] = Cytotoxicity against rat RBL2H3 cells by MTT assay; format: cell-based; parameters: concentration or dose not given beside the values; settings: rbl-2h3; how it was run: as §3
Rattus norvegicus [15] = test: Antiosteoporotic activity in ovariectomized rat assessed as increase in bone mineral density at 1 mg/kg/day, po for 30 days by microcomputed tomographic analysis; format: functional, organism-based; how it was run: as §4
Rattus norvegicus [16] = test: Antiosteoporotic activity in ovariectomized rat assessed as increase in trabecular number at 10 to 20 mg/kg/day, po for 30 days by microcomputed tomographic analysis relative to control; format: functional, Trabecula; how it was run: as §1
Rattus norvegicus [17] = test: Antiosteoporotic activity in ovariectomized rat assessed as increase in trabecular thickness at 10 to 20 mg/kg/day, po for 30 days by microcomputed tomographic analysis relative to control; format: functional, Trabecula; how it was run: as §1
Rattus norvegicus [18] = test: Antiosteoporotic activity in ovariectomized po dosed rat assessed as decrease in serum serotonin level administered for 30 days by HPLC analysis; format: functional, organism-based
How it was run: (§7)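 Female rats, 12 weeks old (220 g), bilateral ovariectomy under ip pentobarbital; from 3 days after surgery, 9a given orally once daily at 1, 10 or 20 mg/kg in 5% ethanol/95% water for 30 days, n = 8. Serum (HClO4-deproteinized) or brain homogenate (HClO4 plus NaH2PO4/acetonitrile) run on RP-C18 HPLC with fluorescence detection (ex 290/em 330 nm).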

Rattus norvegicus [19] = test: Antiosteoporotic activity in ovariectomized rat assessed as increase in bone mineral density at 10 to 20 mg/kg/day, po for 30 days by microcomputed tomographic analysis relative to control; format: functional; how it was run: as §1
Rattus norvegicus [20] = test: Antiosteoporotic activity in ovariectomized rat assessed as decrease in gut serotonin level at 20 mg/kg, po qd for 7 days by HPLC analysis relative to control; format: functional; parameters: scale not given: the % may be the effect or the level left; how it was run: as §6
Rattus norvegicus [21] = test: Effect on brain serotonin level in ovariectomized rat at 1 to 20 mg/kg/day, po for 30 days by RP-HPLC analysis; format: functional, organism-based; how it was run: as §7

CCOC(=O)CNC(=O)[C@]12CC[C@@H](C)[C@H](C)[C@H]1C1=CC[C@@H]3[C@@]4(C)Cc5nc6ccccc6nc5C(C)(C)[C@@H]4CC[C@@]3(C)[C@]1(C)CC2
Activity (Rattus norvegicus [1]): 28% | Activity (Rattus norvegicus [2]): Non-toxic | Activity (Rattus norvegicus [3]): -24.9% | Activity [4]: Non-toxic | Activity (Rattus norvegicus [5]): inactive | Activity (Rattus norvegicus [6]): Non-toxic | Activity (Rattus norvegicus [7]): inactive | Activity (Rattus norvegicus [8]): inactive | Activity (Rattus norvegicus [9]): Non-toxic | Drug uptake (Brain): Not Active | Activity (Rattus norvegicus [10]): inactive | Activity (Rattus norvegicus [11]): inactive | Activity (Rattus norvegicus [12]): Dose-dependent effect | Activity (Rattus norvegicus [13]): 34% | Activity [14]: 1% | Activity (Rattus norvegicus [15]): inactive | Activity (Rattus norvegicus [16]): 43.3% | Activity (Rattus norvegicus [17]): 24% | Activity (Rattus norvegicus [18]): Dose-dependent effect | Activity (Rattus norvegicus [19]): 22.6% | Activity (Rattus norvegicus [20]): 36% | Activity (Rattus norvegicus [21]): inactive
